Laboratory results reported in ChEMBL document CHEMBL1134379, “Covalently induced activation of the delta opioid receptor by a fluorogenic affinity label, 7'-(phthalaldehydecarboxamido)naltrindole (PNTI)” (J Med Chem, 2001).

Tests used:
Mus musculus [1] = experiment: Antinociceptive activity by mouse tail-flick antinociceptive assay after icv administration in mouse.; type: functional
[2] = molecular target: T1, Delta-type opioid receptor (Homo sapiens, UniProt P41143); experiment: Irreversible binding to delta receptor before pretreatment with naloxone (1 uM) at 1 uM
[3] = molecular target: T1, Delta-type opioid receptor; experiment: Irreversible binding to delta receptor after pretreatment with naloxone (1 uM) at 20 nM of the compound.
Mus musculus [4] = species on record: Mus musculus; experiment: Agonist activity in mouse vas deferens (MVD) assay.; type: functional, organism-based
How it was run: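 Electrically stimulated mouse vas deferens preparation. The compound's inhibition of the twitch was measured and the IC50 was derived from the concentration–effect curve.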

[5] = molecular target: T1, Delta-type opioid receptor; experiment: Irreversible binding to delta receptor before pretreatment with naloxone (1 uM) at 20 nM of the compound.
[6] = molecular target: T1, Delta-type opioid receptor; experiment: Irreversible binding to delta receptor after pretreatment with naloxone (1 uM) at 1 uM of the compound.
Mu-type opioid receptor = Mu-type opioid receptor (Homo sapiens, UniProt P35372); experiment: Binding affinity towards mu-opioid receptor from CHO cells; type: cell-based, Cricetulus griseus
[7] = molecular target: Kappa-type opioid receptor (Homo sapiens, UniProt P41145); experiment: Binding affinity towards opioid receptor kappa 1 from CHO cells; type: cell-based, Cricetulus griseus
[8] = molecular target: T1, Delta-type opioid receptor; experiment: Binding affinity towards delta-opioid receptor from CHO cells; type: cell-based, Cricetulus griseus
[9] = molecular target: T1, Delta-type opioid receptor; experiment: Irreversible binding to delta receptor before pretreatment with naloxone (1 uM) at 1 uM of the compound.

T1 sequence (P41143 whole entry): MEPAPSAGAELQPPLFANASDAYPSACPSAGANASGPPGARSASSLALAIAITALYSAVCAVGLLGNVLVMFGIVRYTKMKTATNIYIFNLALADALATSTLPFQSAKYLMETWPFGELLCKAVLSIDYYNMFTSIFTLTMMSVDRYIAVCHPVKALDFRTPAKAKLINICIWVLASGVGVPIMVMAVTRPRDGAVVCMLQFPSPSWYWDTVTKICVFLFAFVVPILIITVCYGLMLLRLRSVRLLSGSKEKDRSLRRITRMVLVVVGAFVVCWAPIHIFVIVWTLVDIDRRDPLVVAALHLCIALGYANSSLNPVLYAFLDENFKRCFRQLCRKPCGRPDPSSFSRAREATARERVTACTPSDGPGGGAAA
Sequence of Mu-type opioid receptor (P35372 whole entry): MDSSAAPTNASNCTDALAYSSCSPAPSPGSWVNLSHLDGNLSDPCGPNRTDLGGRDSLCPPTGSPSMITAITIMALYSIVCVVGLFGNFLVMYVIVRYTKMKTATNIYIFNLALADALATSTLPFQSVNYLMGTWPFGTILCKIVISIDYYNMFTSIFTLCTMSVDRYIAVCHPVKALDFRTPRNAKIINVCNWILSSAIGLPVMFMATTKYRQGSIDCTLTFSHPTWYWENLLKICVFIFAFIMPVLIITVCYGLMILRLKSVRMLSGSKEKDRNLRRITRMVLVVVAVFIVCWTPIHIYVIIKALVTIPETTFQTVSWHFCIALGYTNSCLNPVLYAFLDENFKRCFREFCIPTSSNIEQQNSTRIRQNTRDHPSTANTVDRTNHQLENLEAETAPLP
Sequence of Kappa-type opioid receptor (P41145 whole entry): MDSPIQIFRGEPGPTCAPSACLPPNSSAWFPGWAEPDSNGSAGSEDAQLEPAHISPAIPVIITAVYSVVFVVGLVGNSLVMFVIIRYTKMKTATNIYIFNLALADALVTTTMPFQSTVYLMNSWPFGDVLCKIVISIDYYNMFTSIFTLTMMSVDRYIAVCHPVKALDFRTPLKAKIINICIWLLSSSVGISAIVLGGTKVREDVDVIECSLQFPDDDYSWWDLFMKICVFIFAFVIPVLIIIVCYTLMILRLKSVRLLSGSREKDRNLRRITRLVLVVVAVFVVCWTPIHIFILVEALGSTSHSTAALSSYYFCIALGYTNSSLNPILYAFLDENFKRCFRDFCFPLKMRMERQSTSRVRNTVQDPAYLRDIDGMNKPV

Compound	ED50 (Mus musculus [1])	Binding [2]	Binding [3]	IC50 (Mus musculus [4])	Binding [5]	Binding [6]	Ki (Mu-type opioid receptor)	Ki [7]	Ki [8]	Binding [9]
O=Cc1ccc(C(=O)Nc2cccc3c4c([nH]c23)C2Oc3c(O)ccc5c3[C@@]23CCN(CC2CC2)[C@H](C5)[C@]3(O)C4)cc1C=O (stereo partly drawn)	2.06 nM	3%	28%	0.12 nM	30%	10%	14.9 nM	20.1 nM	1.9 nM	
O=C(Nc1cccc2c3c([nH]c12)C1Oc2c(O)ccc4c2[C@@]12CCN(CC1CC1)[C@H](C4)[C@]2(O)C3)c1ccccc1 (stereo partly drawn)			70%		42%	20%				7%
